From ChEMBL document CHEMBL3272198, “Preparation and in vitro antifungal activities of some quinolizidine derived hemiaminals and beta-tert-amino sulfides” (1976)
Active and inactive are the calls of the source. No cut-off for these calls is given here.

Experiments:
Assay type in all cases: functional
Blastomyces dermatitidis [1] = test: Antifungal activity against Blastomyces dermatitidis Gilchrist & Stokes isolate 1107 at 100 ug/ml after 3 weeks (reference value: 40 mm); conditions: Gilchrist & Stokes isolate 1107, 504 h, read-out: DIZ
Summary of the method: (§1)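 Mycelial phase grown on Sabouraud dextrose agar at 25°C. Agar pH was set to 6 before the test solution was added and was 5.0-5.5 after. Test solutions contained HOAc and Me2SO, and solvent and blank controls were included. Each quadrant was center-inoculated with a 2 × 2 mm piece of a 2-week-old mycelial culture. Colony diameter was measured weekly for 3 weeks and reported as total increments (mm). Duplicates were run.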

Blastomyces dermatitidis [2] = test: Antifungal activity against Blastomyces dermatitidis Gilchrist & Stokes isolate 1107 at 10 ug/ml after 3 weeks (reference value: 40 mm); conditions: Gilchrist & Stokes isolate 1107, 504 h, read-out: DIZ; summary of the method: as §1
Blastomyces dermatitidis [3] = test: Antifungal activity against Blastomyces dermatitidis Gilchrist & Stokes isolate 1107 at 1 ug/ml after 3 weeks (reference value: 40 mm); conditions: Gilchrist & Stokes isolate 1107, 504 h, read-out: DIZ; summary of the method: as §1
Histoplasma capsulatum [4] = test: Antifungal activity against Histoplasma capsulatum Darling isolate 1098 at 10 ug/ml after 3 weeks (reference value: 28 mm); conditions: Darling isolate 1098, 504 h, read-out: DIZ
Histoplasma capsulatum [5] = test: Antifungal activity against Histoplasma capsulatum Darling isolate 1098 at 1 ug/ml after 3 weeks (reference value: 28 mm); conditions: Darling isolate 1098, 504 h, read-out: DIZ
Histoplasma capsulatum [6] = test: Antifungal activity against Histoplasma capsulatum Darling isolate 1106 at 100 ug/ml after 1 week (reference value: 14 mm)
Histoplasma capsulatum [7] = test: Antifungal activity against Histoplasma capsulatum Darling isolate 1106 at 60 ug/ml after 1 week (reference value: 14 mm); conditions: Darling isolate 1106, 168 h, read-out: DIZ
Histoplasma capsulatum [8] = test: Antifungal activity against Histoplasma capsulatum Darling isolate 1106 at 20 ug/ml after 1 week (reference value: 14 mm); conditions: Darling isolate 1106, 168 h, read-out: DIZ
Histoplasma capsulatum [9] = test: Antifungal activity against Histoplasma capsulatum Darling isolate 1106 at 10 ug/ml after 1 week (reference value: 14 mm); conditions: Darling isolate 1106, 168 h, read-out: DIZ
Histoplasma capsulatum [10] = test: Antifungal activity against Histoplasma capsulatum Darling isolate 1106 at 1 ug/ml after 1 week (reference value: 14 mm); conditions: Darling isolate 1106, 168 h, read-out: DIZ
Histoplasma capsulatum [11] = test: Antifungal activity against Histoplasma capsulatum Darling isolate 1106 at 20 ug/ml after 2 weeks (reference value: 25 mm); conditions: Darling isolate 1106, 336 h, read-out: DIZ
Histoplasma capsulatum [12] = test: Antifungal activity against Histoplasma capsulatum Darling isolate 1106 at 10 ug/ml after 2 weeks (reference value: 25 mm); conditions: Darling isolate 1106, 336 h, read-out: DIZ
Histoplasma capsulatum [13] = test: Antifungal activity against Histoplasma capsulatum Darling isolate 1106 at 1 ug/ml after 2 weeks (reference value: 25 mm); conditions: Darling isolate 1106, 336 h, read-out: DIZ
Histoplasma capsulatum [14] = test: Antifungal activity against Histoplasma capsulatum Darling isolate 1106 at 80 ug/ml after 3 weeks (reference value: 31 mm); conditions: Darling isolate 1106, 504 h, read-out: DIZ
Blastomyces dermatitidis [15] = test: Antifungal activity against Blastomyces dermatitidis Gilchrist & Stokes isolate 1099 at 100 ug/ml after 1 week (reference value: 14 mm)
Blastomyces dermatitidis [16] = test: Antifungal activity against Blastomyces dermatitidis Gilchrist & Stokes isolate 1099 at 40 ug/ml after 1 week (reference value: 14 mm)
Blastomyces dermatitidis [17] = test: Antifungal activity against Blastomyces dermatitidis Gilchrist & Stokes isolate 1099 at 20 ug/ml after 1 week (reference value: 14 mm); summary of the method: as §1
Blastomyces dermatitidis [18] = test: Antifungal activity against Blastomyces dermatitidis Gilchrist & Stokes isolate 1099 at 1 ug/ml after 1 week (reference value: 14 mm); conditions: Gilchrist & Stokes isolate 1099, 168 h, read-out: DIZ; summary of the method: as §1
Blastomyces dermatitidis [19] = test: Antifungal activity against Blastomyces dermatitidis Gilchrist & Stokes isolate 1099 at 100 ug/ml after 2 weeks (reference value: 27 mm)
Blastomyces dermatitidis [20] = test: Antifungal activity against Blastomyces dermatitidis Gilchrist & Stokes isolate 1099 at 80 ug/ml after 2 weeks (reference value: 27 mm)
Blastomyces dermatitidis [21] = test: Antifungal activity against Blastomyces dermatitidis Gilchrist & Stokes isolate 1099 at 40 ug/ml after 2 weeks (reference value: 27 mm); conditions: Gilchrist & Stokes isolate 1099, 336 h, read-out: DIZ; summary of the method: as §1
Blastomyces dermatitidis [22] = test: Antifungal activity against Blastomyces dermatitidis Gilchrist & Stokes isolate 1099 at 1 ug/ml after 2 weeks (reference value: 27 mm); conditions: Gilchrist & Stokes isolate 1099, 336 h, read-out: DIZ; summary of the method: as §1
Blastomyces dermatitidis [23] = test: Antifungal activity against Blastomyces dermatitidis Gilchrist & Stokes isolate 1099 at 100 ug/ml after 3 weeks (reference value: 34 mm); conditions: Gilchrist & Stokes isolate 1099, 504 h, read-out: DIZ; summary of the method: as §1
Blastomyces dermatitidis [24] = test: Antifungal activity against Blastomyces dermatitidis Gilchrist & Stokes isolate 1099 at 60 ug/ml after 3 weeks (reference value: 34 mm); conditions: Gilchrist & Stokes isolate 1099, 504 h, read-out: DIZ; summary of the method: as §1
Blastomyces dermatitidis [25] = test: Antifungal activity against Blastomyces dermatitidis Gilchrist & Stokes isolate 1099 at 40 ug/ml after 3 weeks (reference value: 34 mm); conditions: Gilchrist & Stokes isolate 1099, 504 h, read-out: DIZ; summary of the method: as §1
Blastomyces dermatitidis [26] = test: Antifungal activity against Blastomyces dermatitidis Gilchrist & Stokes isolate 1099 at 10 ug/ml after 3 weeks (reference value: 34 mm); conditions: Gilchrist & Stokes isolate 1099, 504 h, read-out: DIZ; summary of the method: as §1
Blastomyces dermatitidis [27] = test: Antifungal activity against Blastomyces dermatitidis Gilchrist & Stokes isolate 1099 at 1 ug/ml after 3 weeks (reference value: 34 mm); conditions: Gilchrist & Stokes isolate 1099, 504 h, read-out: DIZ; summary of the method: as §1
Histoplasma capsulatum [28] = test: Antifungal activity against Histoplasma capsulatum Darling isolate 1098 at 100 ug/ml after 1 week (reference value: 12 mm)
Histoplasma capsulatum [29] = test: Antifungal activity against Histoplasma capsulatum Darling isolate 1098 at 80 ug/ml after 1 week (reference value: 12 mm); conditions: Darling isolate 1098, 168 h, read-out: DIZ
Histoplasma capsulatum [30] = test: Antifungal activity against Histoplasma capsulatum Darling isolate 1098 at 40 ug/ml after 1 week (reference value: 12 mm); conditions: Darling isolate 1098, 168 h, read-out: DIZ
Histoplasma capsulatum [31] = test: Antifungal activity against Histoplasma capsulatum Darling isolate 1098 at 10 ug/ml after 1 week (reference value: 12 mm); conditions: Darling isolate 1098, 168 h, read-out: DIZ
Histoplasma capsulatum [32] = test: Antifungal activity against Histoplasma capsulatum Darling isolate 1098 at 60 ug/ml after 2 weeks (reference value: 21 mm); conditions: Darling isolate 1098, 336 h, read-out: DIZ
Histoplasma capsulatum [33] = test: Antifungal activity against Histoplasma capsulatum Darling isolate 1098 at 10 ug/ml after 2 weeks (reference value: 21 mm); conditions: Darling isolate 1098, 336 h, read-out: DIZ

C[C@@H]1[C@H](O)[C@@H](C)/C=C/C=C/C=C/C=C/C=C/C=C/C=C/[C@H](O[C@@H]2O[C@H](C)[C@@H](O)[C@H](N)[C@@H]2O)C[C@@H]2O[C@](O)(C[C@@H](O)C[C@@H](O)[C@H](O)CC[C@@H](O)C[C@@H](O)CC(=O)O[C@H]1C)C[C@H](O)[C@H]2C(=O)O [AMPHOTERICIN B]
zone of inhibition at 100 µg/mL (Blastomyces dermatitidis [1]): 11 mm | zone of inhibition at 10 µg/mL (Blastomyces dermatitidis [2]): 15 mm | zone of inhibition at 1 µg/mL (Blastomyces dermatitidis [3]): 32 mm | zone of inhibition at 10 µg/mL (Histoplasma capsulatum [4]): 19 mm | zone of inhibition at 1 µg/mL (Histoplasma capsulatum [5]): 28 mm | Activity (Histoplasma capsulatum [6]): inactive | zone of inhibition at 60 µg/mL (Histoplasma capsulatum [7]): 6 mm | zone of inhibition at 20 µg/mL (Histoplasma capsulatum [8]): 6 mm | zone of inhibition at 10 µg/mL (Histoplasma capsulatum [9]): 7 mm | zone of inhibition at 1 µg/mL (Histoplasma capsulatum [10]): 9 mm | zone of inhibition at 20 µg/mL (Histoplasma capsulatum [11]): 7 mm | zone of inhibition at 10 µg/mL (Histoplasma capsulatum [12]): 12 mm | zone of inhibition at 1 µg/mL (Histoplasma capsulatum [13]): 18 mm | zone of inhibition at 80 µg/mL (Histoplasma capsulatum [14]): 12 mm | Activity (Blastomyces dermatitidis [15]): Active | Activity (Blastomyces dermatitidis [16]): Active | Activity (Blastomyces dermatitidis [17]): Active | zone of inhibition at 1 µg/mL (Blastomyces dermatitidis [18]): 7 mm | Activity (Blastomyces dermatitidis [19]): Active | Activity (Blastomyces dermatitidis [20]): Active | zone of inhibition at 40 µg/mL (Blastomyces dermatitidis [21]): 2 mm | zone of inhibition at 1 µg/mL (Blastomyces dermatitidis [22]): 10 mm | zone of inhibition at 100 µg/mL (Blastomyces dermatitidis [23]): 2 mm | zone of inhibition at 60 µg/mL (Blastomyces dermatitidis [24]): 4 mm | zone of inhibition at 40 µg/mL (Blastomyces dermatitidis [25]): 4 mm | zone of inhibition at 10 µg/mL (Blastomyces dermatitidis [26]): 11 mm | zone of inhibition at 1 µg/mL (Blastomyces dermatitidis [27]): 19 mm | Activity (Histoplasma capsulatum [28]): inactive | zone of inhibition at 80 µg/mL (Histoplasma capsulatum [29]): 4 mm | zone of inhibition at 40 µg/mL (Histoplasma capsulatum [30]): 5 mm | zone of inhibition at 10 µg/mL (Histoplasma capsulatum [31]): 8 mm | zone of inhibition at 60 µg/mL (Histoplasma capsulatum [32]): 9 mm | zone of inhibition at 10 µg/mL (Histoplasma capsulatum [33]): 14 mm
